Results: ChEMBL document CHEMBL1143617, “Potential antitumor agents. 37. Synthesis and antitumor activity of guanylhydrazones from imidazo[2,1-b]thiazoles and from the new heterocyclic system thiazolo[2',3':2,3]imidazo[4,5-c]quinoline” (2005)

Columns and labels:
[1] = tested on: Panel NCI-60 (60 carcinoma cell lines); test: Cytostatic effect against human cancer cell line; (Range=-4.01 to -5.65); assay type: functional; conditions: read-out: Log TGI (converted)
Method in brief: (§1)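 NCI 60 human tumour cell line panel, entered after a three-cell-line prescreen. Five concentrations at 10-fold dilutions: 10-4, 10-5, 10-6, 10^-7 and 10^-8 M. Results given as log values of growth inhibitory power (GI50) and cytostatic effect.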

[2] = tested on: Panel NCI-60 (60 carcinoma cell lines); test: Growth inhibitory power against human cancer cell line; (Range=-4.04 to -6.08); assay type: functional; method in brief: as §1
[3] = tested on: Panel NCI-60 (60 carcinoma cell lines); test: Cytotoxic effect against human cancer cell line; (Range=-4.01 to -5.01); assay type: functional
Method in brief: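 NCI 60-cell-line panel, tested at five 10-fold dilutions from 10^-4 M down to 10^-8 M. Results are expressed as log values of growth inhibitory power (GI50) and cytostatic effect.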

Rattus norvegicus [4] = organism: Rattus norvegicus; test: Inhibitory effect on mitochondrial respiration in […]-uncoupled rat liver mitochondria; Activity measured as succinate-O2 activity adding succinate; assay type: functional
Method in brief: (§2)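 Isolated coupled rat liver mitochondria; compound at 35 µM. Oxygen consumption was measured polarographically with a Clark electrode. Reactions were started with a saturating amount of substrate: glutamate/malate (NADH-O2), succinate (succinate-O2) or ascorbate/TMPD (Complex IV). The uncoupled rate was obtained by adding 2,4-dinitrophenol. The respiratory control index was also derived. Rates are in ngA oxygen/min/mg protein, mean of five and eight independent measures.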

Rattus norvegicus [5] = organism: Rattus norvegicus; test: Inhibitory effect on mitochondrial respiration in […]-uncoupled rat liver mitochondria; Activity measured as NADH-O2 activity adding glutamate/malate; assay type: functional; method in brief: as §2
Rattus norvegicus [6] = organism: Rattus norvegicus; test: Compound was tested against rat liver mitochondria respiration; Activity as respiratory control index measured as succinate-O2 activity adding succinate; assay type: functional; method in brief: as §2
Rattus norvegicus [7] = organism: Rattus norvegicus; test: Compound was tested against rat liver mitochondria respiration; Activity as respiratory control index measured as NADH-O2 activity adding glutamate/malate; assay type: functional; method in brief: as §2
Rattus norvegicus [8] = organism: Rattus norvegicus; test: Inhibitory effect on mitochondrial respiration in […]-uncoupled rat liver mitochondria; Activity measured as TMPD test complex IV activity adding ascorbate; assay type: functional; method in brief: as §2
Rattus norvegicus [9] = organism: Rattus norvegicus; test: Compound was tested against rat liver mitochondria respiration; Activity as respiratory control index measured as TMPD test complex IV activity adding ascorbate; assay type: functional; method in brief: as §2
K562 = test: Growth inhibitory power against human leukemia (K-562)cell line; assay type: functional; method in brief: as §1
RXF 393 = test: Growth inhibitory power against human renal (RXF 393) cell line; assay type: functional; method in brief: as §1
COLO 205 = test: Growth inhibitory power against human colon (COLO 205) cell line; assay type: functional; method in brief: as §1
OVCAR-3 = test: Growth inhibitory power against human ovarian (OVCAR-3) cell line cell line; assay type: functional; method in brief: as §1
Rattus norvegicus [10] = organism: Rattus norvegicus; test: Inhibitory effect on mitochondrial respiration in coupled rat liver mitochondria at 35 uM concentration measured as succinate-O2 activity adding succinate; State 3
Rattus norvegicus [11] = organism: Rattus norvegicus; test: Inhibitory effect on mitochondrial respiration in coupled rat liver mitochondria at 35 uM concentration measured as succinate-O2 activity adding succinate; State 4
Rattus norvegicus [12] = organism: Rattus norvegicus; test: Inhibitory effect on mitochondrial respiration in coupled rat liver mitochondria at 35 uM concentration measured as NADH-O2 activity adding glutamate/malate; State 4
Rattus norvegicus [13] = organism: Rattus norvegicus; test: Inhibitory effect on mitochondrial respiration in coupled rat liver mitochondria at 35 uM concentration measured as NADH-O2 activity adding glutamate/malate; State 3
Rattus norvegicus [14] = organism: Rattus norvegicus; test: Inhibitory effect on mitochondrial respiration in coupled rat liver mitochondria at 35 uM concentration measured as TMPD test complex IV activity adding ascorbate; State 3
Rattus norvegicus [15] = organism: Rattus norvegicus; test: Inhibitory effect on mitochondrial respiration in coupled rat liver mitochondria at 35 uM concentration measured as TMPD test complex IV activity adding ascorbate; State 4

SMILES	TGI [1]	GI50 [2]	LC50 (50% lethal concentration) [3]	other results
COc1cc(-c2nc3sccn3c2/C=N/N=C(N)N)c([N+](=O)[O-])cc1OC	< 2.24 µM	< 0.832 µM	< 9.77 µM	–
N=C(N)N/N=C/c1c(-c2ccc(O)c(O)c2)nc2sccn12	< 2.24 µM	< 0.832 µM	< 9.77 µM	–
COc1ccc(OC)c([N+](=O)[O-])c1-c1nc2scc(C)n2c1/C=N/N=C(N)N	< 2.24 µM	< 0.832 µM	< 9.77 µM	–
COc1ccc(-c2nc3sccn3c2/C=N/N=C(N)N)cc1OC	< 2.24 µM	< 0.832 µM	< 9.77 µM	–
COc1ccc(OC)c([N+](=O)[O-])c1-c1nc2n(c1/C=N/N=C(N)N)CCS2	< 2.24 µM	< 0.832 µM	< 9.77 µM	–
COc1cc([N+](=O)[O-])c(OC)cc1-c1nc2sc(Cl)cn2c1/C=N/N=C(N)N	–	–	–	Actvity (ngAoxigen/min/mg of RLM) (Rattus norvegicus [4]): 81.7; Actvity (ngAoxigen/min/mg of RLM) (Rattus norvegicus [5]): 74.2; Actvity (Rattus norvegicus [6]): 1.7; Actvity (Rattus norvegicus [7]): 2.3; Actvity (ngAoxigen/min/mg of RLM) (Rattus norvegicus [8]): 158; Actvity (Rattus norvegicus [9]): 1.5; GI50 (K562): 1.91 µM; GI50 (RXF 393): 1.45 µM; GI50 (COLO 205): 1.55 µM; GI50 (OVCAR-3): 0.589 µM; Actvity (ngAoxigen/min/mg of RLM) (Rattus norvegicus [10]): 54.9; Actvity (ngAoxigen/min/mg of RLM) (Rattus norvegicus [11]): 33.4; Actvity (ngAoxigen/min/mg of RLM) (Rattus norvegicus [12]): 23.1; Actvity (ngAoxigen/min/mg of RLM) (Rattus norvegicus [13]): 47.7; Actvity (ngAoxigen/min/mg of RLM) (Rattus norvegicus [14]): 142; Actvity (ngAoxigen/min/mg of RLM) (Rattus norvegicus [15]): 98
CC(/C=N/NC(=N)N)=N/NC(=N)N	–	–	–	Actvity (ngAoxigen/min/mg of RLM) (Rattus norvegicus [4]): 169; Actvity (ngAoxigen/min/mg of RLM) (Rattus norvegicus [5]): 106; Actvity (Rattus norvegicus [6]): 3.7; Actvity (Rattus norvegicus [7]): 4.9; Actvity (ngAoxigen/min/mg of RLM) (Rattus norvegicus [8]): 156; Actvity (Rattus norvegicus [9]): 1.7; Actvity (ngAoxigen/min/mg of RLM) (Rattus norvegicus [10]): 141; Actvity (ngAoxigen/min/mg of RLM) (Rattus norvegicus [11]): 39.2; Actvity (ngAoxigen/min/mg of RLM) (Rattus norvegicus [12]): 17.9; Actvity (ngAoxigen/min/mg of RLM) (Rattus norvegicus [13]): 80; Actvity (ngAoxigen/min/mg of RLM) (Rattus norvegicus [14]): 128; Actvity (ngAoxigen/min/mg of RLM) (Rattus norvegicus [15]): 91.1
O=C1C=CC(=O)c2c1ncc1c2nc2sccn21	< 2.24 µM	< 0.832 µM	< 9.77 µM	–
COc1cc([N+](=O)[O-])c(OC)cc1-c1nc2scc(C)n2c1/C=N/N=C(N)N	< 2.24 µM	< 0.832 µM	< 9.77 µM	–
COc1cc(OC)c([N+](=O)[O-])cc1-c1nc2sccn2c1/C=N/N=C(N)N	< 2.24 µM	< 0.832 µM	< 9.77 µM	–
COc1ccc(OC)c([N+](=O)[O-])c1-c1nc2sc(C)c(C)n2c1/C=N/N=C(N)N	< 2.24 µM	< 0.832 µM	< 9.77 µM	–
CCCc1cn2c(/C=N/N=C(N)N)c(-c3c(OC)ccc(OC)c3[N+](=O)[O-])nc2s1	< 2.24 µM	< 0.832 µM	< 9.77 µM	–
COc1cc2ncc3c(nc4sccn43)c2cc1OC	< 2.24 µM	< 0.832 µM	< 9.77 µM	–
COc1cc([N+](=O)[O-])c(OC)cc1-c1nc2sc(C)cn2c1/C=N/N=C(N)N	< 2.24 µM	< 0.832 µM	< 9.77 µM	–
COc1ccc(OC)c([N+](=O)[O-])c1-c1nc2sc(C)cn2c1/C=N/N=C(N)N	< 2.24 µM	< 0.832 µM	< 9.77 µM	–
COc1ccc(OC)c2c1ncc1c2nc2sccn21	< 2.24 µM	< 0.832 µM	< 9.77 µM	–
COc1cc([N+](=O)[O-])c(OC)cc1-c1nc2sccn2c1/C=N/NC(=N)N	< 2.24 µM	< 0.832 µM	< 9.77 µM	–
N=C(N)/N=N/c1ccc(NNC(=N)N)c2ncc3c(nc4sccn43)c12	< 2.24 µM	< 0.832 µM	< 9.77 µM	–
COc1cc([N+](=O)[O-])c(OC)cc1-c1nc2n(c1/C=N/N=C(N)N)CCS2	< 2.24 µM	< 0.832 µM	< 9.77 µM	–
COc1ccc(OC)c([N+](=O)[O-])c1-c1nc2sccn2c1/C=N/N=C(N)N	< 2.24 µM	< 0.832 µM	< 9.77 µM	–
COc1ccc(OC)c(-c2nc3sccn3c2/C=N/N=C(N)N)c1	< 2.24 µM	< 0.832 µM	< 9.77 µM	–
N=C(N)N/N=C/c1c(-c2cc(O)ccc2O)nc2sccn12	< 2.24 µM	< 0.832 µM	< 9.77 µM	–
COc1cc([N+](=O)[O-])c(OC)cc1-c1nc2sc(C)c(C)n2c1/C=N/N=C(N)N	< 2.24 µM	< 0.832 µM	< 9.77 µM	–
COc1ccc(OC)c([N+](=O)[O-])c1-c1nc2sc(Cl)cn2c1/C=N/N=C(N)N	< 2.24 µM	< 0.832 µM	< 9.77 µM	–
